What was measured:
Assay type in all cases: functional
[1] = Growth inhibition of human Hs 578T cells
[2] = tested on: SK-MEL-2; assay: Growth inhibition of human SK-MEL-2 cells assessed tumor cell growth at 10^-5 M; design: scale not given: the % may be the effect or the level left
Summary of the method: (§1)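 NCI 60-human-tumor-cell-line panel screen. Each compound was tested at a single concentration of 10^-5 M, and percent growth of tumor cells was recorded for each cell line. Growth inhibition was expressed from these percent-growth values.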

[3] = tested on: NCI/ADR-RES; assay: Growth inhibition of human NCI/ADR-RES cells
[4] = tested on: HOP-92; assay: Growth inhibition of human HOP92 cells assessed tumor cell growth at 10^-5 M; design: scale not given: the % may be the effect or the level left; summary of the method: as §1
[5] = tested on: OVCAR-4; assay: Growth inhibition of human OVCAR4 cells
[6] = tested on: HCT-116; assay: Growth inhibition of human HCT116 cells
[7] = tested on: UO-31; assay: Growth inhibition of human UO31 cells
[8] = Growth inhibition of human Hs 578T cells assessed tumor cell growth at 10^-5 M; design: scale not given: the % may be the effect or the level left; summary of the method: as §1
[9] = tested on: ACHN; assay: Growth inhibition of human ACHN cells assessed tumor cell growth at 10^-5 M; design: scale not given: the % may be the effect or the level left; summary of the method: as §1
[10] = tested on: IGROV-1; assay: Growth inhibition of human IGROV1 cells assessed tumor cell growth at 10^-5 M; design: scale not given: the % may be the effect or the level left; summary of the method: as §1
[11] = tested on: SN12C; assay: Growth inhibition of human SN12C cells
[12] = tested on: BT-549; assay: Growth inhibition of human BT549 cells assessed tumor cell growth at 10^-5 M; design: scale not given: the % may be the effect or the level left; summary of the method: as §1
[13] = tested on: COLO 205; assay: Growth inhibition of human COLO205 cells
[14] = tested on: OVCAR-5; assay: Growth inhibition of human OVCAR5 cells
[15] = tested on: U-251; assay: Growth inhibition of human U251 cells assessed tumor cell growth at 10^-5 M; design: scale not given: the % may be the effect or the level left
Summary of the method: (§2)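 Single-dose screen at 10^-5 M across the 60 human tumor cell line panel, run to NCI standards. The value is the percent growth of each cell line in the presence of compound. Compounds active at this dose moved on to five-concentration testing (10^-4 to 10^-8 M).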

[16] = Growth inhibition of human […] cells assessed tumor cell growth at 10^-5 M; design: scale not given: the % may be the effect or the level left; summary of the method: as §1
[17] = tested on: HCC 2998; assay: Growth inhibition of human HCC2998 cells
[18] = tested on: SK-OV-3; assay: Growth inhibition of human SKOV3 cells
[19] = tested on: MOLT-4; assay: Growth inhibition of human MOLT4 cells
[20] = tested on: K562; assay: Growth inhibition of human K562 cells assessed tumor cell growth at 10^-5 M; design: scale not given: the % may be the effect or the level left; summary of the method: as §1
[21] = tested on: TK-10; assay: Growth inhibition of human TK10 cells
[22] = tested on: NCI-H522; assay: Growth inhibition of human NCI-H522 cells assessed tumor cell growth at 10^-5 M; design: scale not given: the % may be the effect or the level left; summary of the method: as §1
[23] = tested on: SF-539; assay: Growth inhibition of human SF539 cells assessed tumor cell growth at 10^-5 M; design: scale not given: the % may be the effect or the level left; summary of the method: as §1
[24] = tested on: SK-OV-3; assay: Growth inhibition of human SKOV3 cells assessed tumor cell growth at 10^-5 M; design: scale not given: the % may be the effect or the level left; summary of the method: as §1
[25] = tested on: SF-268; assay: Growth inhibition of human SF268 cells assessed tumor cell growth at 10^-5 M; design: scale not given: the % may be the effect or the level left; summary of the method: as §1
[26] = tested on: SK-MEL-5; assay: Growth inhibition of human SK-MEL-5 cells
[27] = tested on: UO-31; assay: Growth inhibition of human UO31 cells assessed tumor cell growth at 10^-5 M; design: scale not given: the % may be the effect or the level left; summary of the method: as §2
[28] = tested on: NCI-H522; assay: Growth inhibition of human NCI-H522 cells
[29] = tested on: M14; assay: Growth inhibition of human M14 cells
[30] = tested on: HCT-15; assay: Growth inhibition of human HCT15 cells assessed tumor cell growth at 10^-5 M; design: scale not given: the % may be the effect or the level left; summary of the method: as §1
[31] = tested on: ACHN; assay: Growth inhibition of human ACHN cells
[32] = tested on: CAKI-1; assay: Growth inhibition of human Caki1 cells
[33] = tested on: SF-268; assay: Growth inhibition of human SF268 cells
[34] = tested on: SK-MEL-5; assay: Growth inhibition of human SK-MEL-5 cells assessed tumor cell growth at 10^-5 M; design: scale not given: the % may be the effect or the level left; summary of the method: as §1
[35] = tested on: SNB-19; assay: Growth inhibition of human SNB19 cells assessed tumor cell growth at 10^-5 M; design: scale not given: the % may be the effect or the level left; summary of the method: as §2
[36] = tested on: SW-620; assay: Growth inhibition of human SW620 cells assessed tumor cell growth at 10^-5 M; design: scale not given: the % may be the effect or the level left; summary of the method: as §2
[37] = tested on: SNB-75; assay: Growth inhibition of human SNB75 cells assessed tumor cell growth at 10^-5 M; design: scale not given: the % may be the effect or the level left; summary of the method: as §2
[38] = tested on: EKVX; assay: Growth inhibition of human EKVX cells assessed tumor cell growth at 10^-5 M; design: scale not given: the % may be the effect or the level left; summary of the method: as §1
[39] = tested on: OVCAR-8; assay: Growth inhibition of human OVCAR8 cells assessed tumor cell growth at 10^-5 M; design: scale not given: the % may be the effect or the level left; summary of the method: as §1
[40] = Growth inhibition of human RPMI8266 cells
[41] = tested on: KM12; assay: Growth inhibition of human KM12 cells
[42] = tested on: SNB-75; assay: Growth inhibition of human SNB75 cells
[43] = tested on: LOX IMVI; assay: Growth inhibition of human LOXIMVI cells assessed tumor cell growth at 10^-5 M; design: scale not given: the % may be the effect or the level left; summary of the method: as §1
[44] = tested on: K562; assay: Growth inhibition of human K562 cells
[45] = tested on: OVCAR-5; assay: Growth inhibition of human OVCAR5 cells assessed tumor cell growth at 10^-5 M; design: scale not given: the % may be the effect or the level left; summary of the method: as §1
[46] = tested on: M14; assay: Growth inhibition of human M14 cells assessed tumor cell growth at 10^-5 M; design: scale not given: the % may be the effect or the level left; summary of the method: as §1
[47] = tested on: LOX IMVI; assay: Growth inhibition of human LOXIMVI cells
[48] = tested on: UACC-257; assay: Growth inhibition of human UACC257 cells
[49] = tested on: NCI-H226; assay: Growth inhibition of human NCI-H226 cells assessed tumor cell growth at 10^-5 M; design: scale not given: the % may be the effect or the level left; summary of the method: as §1
[50] = tested on: SF-295; assay: Growth inhibition of human SF295 cells
[51] = tested on: IGROV-1; assay: Growth inhibition of human IGROV1 cells
Summary of the method: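 Follow-up panel testing at five concentrations (10^-4, 10^-5, 10^-6, 10^-7 and 10^-8 M) across the 60 human tumor cell lines. GI50 was obtained for each line from the concentration-response data, with the panel average GI50 also reported.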

[52] = tested on: TK-10; assay: Growth inhibition of human TK10 cells assessed tumor cell growth at 10^-5 M; design: scale not given: the % may be the effect or the level left; summary of the method: as §2
[53] = read-out: LC50 (the source's name)

CC1=NN(c2cccc(Cl)c2)C(=O)/C1=C\C=C\c1ccccc1
GI50 [1]: 1.6 µM
CC50 [1, 53]: > 100 µM
Activity [2]: 74.62%
GI50 [3]: 3.3 µM
CC50 [3, 53]: > 100 µM
Activity [4]: 101.34%
GI50 [5]: 3.3 µM
CC50 [5, 53]: > 100 µM
GI50 [6]: 1.5 µM
CC50 [6, 53]: 6.1 µM
GI50 [7]: 1.6 µM
CC50 [7, 53]: 7.5 µM
Activity [8]: 132.74%
Activity [9]: -51.29%
Activity [10]: 45.54%
GI50 [11]: 2.4 µM
CC50 [11, 53]: > 100 µM
Activity [12]: 78.36%
GI50 [13]: 2.3 µM
LC50 [13]: > 100 µM
GI50 [14]: 2.8 µM
CC50 [14, 53]: > 100 µM
Activity [15]: -57.37%
Activity [16]: 15.38%
GI50 [17]: 1.9 µM
CC50 [17, 53]: 6.3 µM
GI50 [18]: 3.2 µM
CC50 [18, 53]: > 100 µM
GI50 [19]: 3.1 µM
LC50 [19]: > 100 µM
Activity [20]: 76.92%
GI50 [21]: 3.1 µM
CC50 [21, 53]: > 100 µM
Activity [22]: 34.37%
Activity [23]: 21.62%
Activity [24]: 48.42%
Activity [25]: 75.5%
GI50 [26]: 2.2 µM
CC50 [26, 53]: 20.8 µM
Activity [27]: 69.7%
GI50 [28]: 2.6 µM
LC50 (concentration killing 50% of cells) [28]: > 100 µM
GI50 [29]: 1.6 µM
CC50 [29, 53]: 7.5 µM
Activity [30]: 5%
GI50 [31]: 1.7 µM
CC50 [31, 53]: 6.1 µM
GI50 [32]: 1.9 µM
CC50 [32, 53]: > 100 µM
GI50 [33]: 2.3 µM
CC50 [33, 53]: > 100 µM
Activity [34]: 5.05%
Activity [35]: 37.51%
Activity [36]: 1.26%
Activity [37]: 62.01%
Activity [38]: 87.07%
Activity [39]: 0.37%
GI50 [40]: 2.8 µM
CC50 [40, 53]: > 100 µM
GI50 [41]: 1.6 µM
CC50 [41, 53]: 5.8 µM
GI50 [42]: 7 µM
CC50 [42, 53]: > 100 µM
Activity [43]: -87.87%
GI50 [44]: 2.8 µM
CC50 [44, 53]: > 100 µM
Activity [45]: 143.86%
Activity [46]: 14.42%
GI50 [47]: 1.4 µM
CC50 [47, 53]: 6.7 µM
GI50 [48]: 2.1 µM
CC50 [48, 53]: > 100 µM
Activity [49]: 3.87%
GI50 [50]: 3.1 µM
CC50 [50, 53]: > 100 µM
GI50 [51]: 1.6 µM
CC50 [51, 53]: 16.5 µM
Activity [52]: 44.8%

— ChEMBL document CHEMBL1811814, “Synthesis and evaluation of indole, pyrazole, chromone and pyrimidine based conjugates for tumor growth inhibitory activities--development of highly efficacious cytotoxic agents” (Eur J Med Chem, 2010)
